Compound activity: PubChem BioAssay, The Scripps Research Institute Molecular Screening Center
M4 ag: human M4 muscarinic receptor agonists, primary screen, CHO-K1 cells, Fluo-8 calcium fluorescence | CHO-K1 hM4/Gqi5; vehicle 0%, full acetylcholine response 100% | activation, % at 3 µM | 360,000 tested, 0.14% active | AID 624127, 2012;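 active = activation above the run mean over all test wells plus 3 SD, cut at about 32% in these data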;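 also: peak over basal fluorescence ratio per well then scaled between controls; 0% = DMSO wells and 100% = acetylcholine at EC100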
Target sequence (P08173 whole entry, looked up): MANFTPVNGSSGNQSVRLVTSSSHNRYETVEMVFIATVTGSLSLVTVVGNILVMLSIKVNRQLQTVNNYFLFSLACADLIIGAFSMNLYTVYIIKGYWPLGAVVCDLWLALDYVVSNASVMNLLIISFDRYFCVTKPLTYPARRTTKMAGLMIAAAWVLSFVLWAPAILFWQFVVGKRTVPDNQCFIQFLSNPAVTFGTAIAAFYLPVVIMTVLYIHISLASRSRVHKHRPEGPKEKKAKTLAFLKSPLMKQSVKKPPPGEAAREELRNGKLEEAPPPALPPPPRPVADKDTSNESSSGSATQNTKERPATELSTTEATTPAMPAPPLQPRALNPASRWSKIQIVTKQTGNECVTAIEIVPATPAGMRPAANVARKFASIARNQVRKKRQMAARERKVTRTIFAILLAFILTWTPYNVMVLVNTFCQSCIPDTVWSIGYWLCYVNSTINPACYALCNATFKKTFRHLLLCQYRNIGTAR
CHRM4 PAM: human M4 muscarinic receptor positive allosteric modulators, primary screen, CHO-K1 cells, Fluo-8 calcium fluorescence; 360,000 tested, 0.4% active; Muscarinic acetylcholine receptor M4 (Homo sapiens), P08173; CHO-K1 hM4/Gqi5, ACh EC20; 0% = ACh EC20, 100% = maximal ACh; AID 624126, 2012; activation, % at 3 µM;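 active = activation above its plate's cutoff, the mean activation of sample wells plus 3 SD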
CHRM4 antagonist: human M4 muscarinic receptor antagonists, primary screen, CHO cells, Fluo-8 calcium fluorescence. CHO-hM4 cells, ACh EC80. inhibition, % at 3 µM. 360,000 tested, 0.73% active. AID 624125, 2012;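 active = inhibition above its plate's cutoff, the mean inhibition of sample wells plus 3 SD, cut at about 27% in these data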;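 also: 0% = acetylcholine EC80 with DMSO and 100% = DMSO without agonist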
M5 antag: human M5 muscarinic receptor antagonists, primary screen, CHO cells, Fluo-8 calcium fluorescence | 360,000 tested, 0.59% active | Muscarinic acetylcholine receptor M5 (Homo sapiens), P08912 | CHO-hM5 cells, ACh EC80 | inhibition, % at 3 µM;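 active = inhibition above a per-plate cutoff, the mean of that plate's test compounds plus 3 SD, cut at about 27% in these data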;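 also: 0% = acetylcholine EC80 with DMSO and 100% = DMSO without agonist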
CHRM5 agonist: human M5 muscarinic receptor agonists, primary screen, CHO-K1 cells, Fluo-8 calcium fluorescence; 360,000 tested, 0.19% active; Muscarinic acetylcholine receptor M5 (Homo sapiens), P08912; activation, % at 3 µM; CHO-K1 hM5 cells; 0% DMSO wells, 100% maximal acetylcholine response;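 active = activation above the run's mean over test compounds plus 3 SD, cut at about 23% in these data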;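 also: signal is peak over basal fluorescence ratio across the kinetic read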
M5 PAM: human M5 muscarinic receptor positive allosteric modulators, primary screen, CHO-K1 cells, Fluo-8 calcium fluorescence | Muscarinic acetylcholine receptor M5 (Homo sapiens), P08912 | CHO-K1 hM5, ACh EC20 PAM; 0% = ACh EC20, 100% = ACh EC100 | activation, % at 3 µM | 360,000 tested, 0.3% active | AID 624038, 2012;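 active = activation above the run cutoff, the mean activation of all test compounds plus 3 SD, cut at about 18% in these data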
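system = human M5 receptor in CHO-K1 cells | reagent = EC20 acetylcholine as agonist stimulus | compound dosing = single-point, 3 µM nominal | incubation = Fluo-8 loading 80 min at 37 °C plus 30 min room temperature | detection = Fluo-8 calcium dye fluorescence, kinetic read | benchmarks = low control EC20 acetylcholine (0%), high control EC100 acetylcholine (100%)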
The depositor's hits bear a star. Most compounds without a hit are left out; they make up all but 1.8% or so of the library.

SMILES	M4 ag	CHRM4 PAM	CHRM4 antagonist	M5 antag	CHRM5 agonist	M5 PAM
CC(C)C1CC(CCN)(c2ccccc2)CCO1 (centres undefined)	0.7	-12.6	48.1*	7.2	-12.5	2.5
Cc1ccsc1C(=O)N1CCC1(C)C(=O)NCC(C)(C)C (centres undefined)	1.0	0.9	-3.6	6.5	1.2	3.7
O=C(CCN1CCOCC1)N1c2ccccc2Sc2ccc(Cl)cc21	0.8	-19.1	57.1*	94.6*	-6.6	-16.9
O=S(=O)(c1cccs1)N1CCN(c2ccnc3cc(Cl)ccc23)CC1	-1.2	-17.4	100.3*	6.1	-10.2	-20.1
CCOC(=O)CSc1nc(NC#N)nc(N(CC)CC)n1	0.4	1.8	-12.7	-18.1	0.3	18.7*
Cc1nc2sccn2c(=O)c1S(=O)(=O)NCC1CCN(Cc2ccccc2Cl)CC1	0.4	-21.8	34.3*	6.8	-9.9	-9.6
CN(CC(=O)Nc1ncn[nH]1)S(=O)(=O)c1ccc(Br)cc1	0.3	2.3	4.3	0.3	-1.9	2.3
COC(=O)[C@]12CCCCC=C1N(Cc1ccc(Cl)cc1Cl)C(=O)[C@H](CC(=O)N1CCC(c3ccccc3)CC1)C2	-0.8	11.4	-21.8	-2.2	1.8	2.0
CCCCN(CCCC)CCCN1CC(=O)N2[C@@H](Cc3c([nH]c4ccccc34)C2(C)C)C1=O	1.9	-19.4	85.9*	-1.7	-9.3	-0.3
COc1ccc(C2=NOC(C(=O)N3CCOCC3)C2)cc1OC (centres undefined)	-0.1	11.6	-13.5	-3.5	-1.6	-1.9
CN(C(=O)CSc1nc2ccc(Cl)cc2[nH]1)C1CCS(=O)(=O)C1 (centres undefined)	0.1	6.9	4.0	-3.7	1.0	22.8*
COC(=O)[C@H](Cc1ccccc1)NC(=O)N1CCN(c2ccc(F)cc2)CC1	1.7	-5.4	5.5	13.9	-1.4	-5.9
CCCCCCCCCC[n+]1cccc2c3ccccc3ccc21	5.3	-23.0	57.8*	45.5*	-9.4	-29.6
COc1ccccc1-c1noc(CCC(=O)Nc2cc(C(F)(F)F)ccc2Cl)n1	1.8	23.9	31.2*	1.9	-0.4	19.2*
COc1cccc(CNc2nc(NC(C)C)nc3ccsc23)c1	7.1	-6.1	5.6	12.2	1.3	-7.8
COC(=O)C(/C=N/OCc1ccc([N+](=O)[O-])cc1)NC(=O)c1cccc(Cl)c1 (centres undefined)	29.1	10.2	11.5	-0.9	33.8*	-9.8
Cc1ccc(-n2nnnc2CNC(=O)c2ccc(Br)o2)cc1C	1.3	1.4	-1.1	4.8	-4.8	2.7
CC(C)C[C@H]1CN(CCCC[C@H]2CNC(=O)C(=O)N2CCc2ccccc2)C(=O)C(=O)N1CCC1CCCCC1	1.2	-4.1	1.9	5.0	1.5	-3.5
CN1CCC(=C(c2ccccc2)c2ccc(Br)cc2)CC1	11.8	-46.5	12.4	29.5*	-14.9	-34.5
Cc1cc(N2CCC(C)CC2)nc(-c2ccccc2O)n1	-1.7	-5.8	-17.0	-10.2	-7.8	14.5
CSc1ncccc1C(=O)OCC(=O)Nc1ccc(N2CCOCC2)cc1	1.7	1.3	3.5	12.1	0.1	1.5
CC(C)(C)C(=O)Nc1ccc(Sc2ccc([N+](=O)[O-])cc2)cc1	13.1	-15.4	21.0	42.7*	1.7	-18.1
COc1ccc2nc(NC(=O)CN(C)S(=O)(=O)c3cccs3)sc2c1	18.9	-10.3	4.2	3.2	7.6	-17.6
Cc1noc(NS(=O)(=O)c2ccc(NC(=O)/C=C/c3ccc(C(C)C)cc3)cc2)c1C	-0.4	5.4	-2.6	0.5	-2.1	-2.3
O=C(NNS(=O)(=O)c1ccc2ccccc2c1)C1CCN(Cc2ccccc2)CC1	2.3	-23.0	41.5*	46.4*	-4.2	-23.4
SMILES	M4 ag	CHRM4 PAM	CHRM4 antagonist	M5 antag	CHRM5 agonist	M5 PAM
COC(=O)CN1CCN(C(c2ccccc2)c2ccccc2)CC1	-0.4	-6.5	8.8	1.6	-7.3	1.0
O=C(NCCCc1ccc(F)cc1)C1CCC(=O)N(CCCN2CCCC2=O)C1 (centres undefined)	0.3	11.0	-3.2	-11.7	-2.2	8.2
O=C(COC(=O)c1cccc(F)c1)Nc1ccc2c(c1)OCCO2	3.7	9.9	-3.7	-1.5	6.9	-3.1
COCCN(C(=O)COC(=O)C12CC3CC(CC(Cl)(C3)C1)C2)c1c(N)n(Cc2ccccc2)c(=O)[nH]c1=O	1.5	27.0*	-15.1	-0.9	2.2	1.4
COc1ccc2c(c1)[nH]c1c(N3CCN(Cc4ccc5c(c4)OCO5)CC3)ncnc12	12.9	-13.0	11.2	31.5*	1.4	-15.9
Cc1cc(/C=N/NC(=O)c2ccsc2)c(C)n1-c1cnccn1	1.2	7.4	9.5	0.1	3.0	28.2*
CCOc1ccc(/C=C2/SC(=S)N(C(C(=O)O)c3ccccc3)C2=O)cc1OCC (centres undefined)	0.5	3.9	0.3	-4.8	-1.9	3.5
CCn1c(C)c(C(C)=O)c(N2CCN(C(c3ccccc3)c3ccccc3)CC2)nc1=S	10.6	-20.4	29.3*	24.9	-6.6	-19.9
O=C(CSc1ccc2nnc(CCNC(=O)c3ccccc3)n2n1)NCc1ccco1	-0.1	-0.9	2.0	27.9*	-5.6	-6.9
CC1(C(O)(C#CC[N+]2(C)CCCCC2)c2ccccc2)CCCC1 (centres undefined)	0.5	-20.7	98.8*	99.5*	-10.0	-20.4
CCN(CC)CC(C)(C)C(=O)/C=C/c1ccc(/C=C/C(=O)C(C)(C)CN(CC)CC)cc1	3.3	-6.0	41.6*	11.6	-0.9	6.3
CCCCCCNC(=O)C(C(=O)OCC)C1CCCCC1 (centres undefined)	5.6	-0.3	4.7	9.3	-7.7	-13.9
CCC(CC)c1nnc(NC(=O)CCc2ccc(OC)cc2)s1	1.1	1.5	-12.8	2.0	8.0	5.0
O=C(CSc1ccc(-c2ccccn2)nn1)c1ccc(F)cc1	4.1	12.2	7.1	31.5*	4.0	28.2*
COc1ccc2c(c1)CC(N1CCN(C)CC1)c1cc(OC)ccc1S2 (centres undefined)	11.9	-15.4	4.5	7.4	-18.0	-10.4
CCCCCC(=O)Nc1cccc(C2=NOC3(C2)C[C@H](C(N)=O)N(C(=O)c2ccccc2)C3)c1 (some centres undefined)	1.6	13.1	4.6	2.6	2.8	18.7*
CC1(C)O[C@@H]2C[C@H]3[C@@H]4C[C@H](F)C5=CC(=O)C=C[C@]5(C)[C@@]4(F)[C@@H](O)C[C@]3(C)[C@]2(C(=O)CO)O1	1.1	5.3	-14.9	5.7	2.1	2.1
